An excerpt weighted towards active compounds, which were near 3.4% of everything screened.
TAAR1 agonist = agonists of human TAAR1; Q96RJ0; CHO RD-HGA16 TAAR1, Fluo-8 calcium fluorescence; vehicle wells 0%, saturating PEA agonist 100%; activation, % at 3 µM; 0.99% of 360,000 active; AID 624467;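 active means activation above the mean activation of all test compounds in the run plus 3 SD, cut at about 38% in these data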
Target sequence (Q96RJ0 whole entry, looked up): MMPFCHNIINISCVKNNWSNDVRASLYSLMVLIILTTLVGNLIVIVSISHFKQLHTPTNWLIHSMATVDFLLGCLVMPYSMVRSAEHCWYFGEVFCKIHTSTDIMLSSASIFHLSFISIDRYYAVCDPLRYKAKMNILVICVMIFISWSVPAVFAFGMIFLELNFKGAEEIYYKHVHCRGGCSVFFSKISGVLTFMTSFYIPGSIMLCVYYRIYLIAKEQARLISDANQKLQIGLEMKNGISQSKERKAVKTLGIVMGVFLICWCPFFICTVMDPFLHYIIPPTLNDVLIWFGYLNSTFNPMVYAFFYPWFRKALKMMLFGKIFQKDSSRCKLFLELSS
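test system = CHO RD-HGA16 cells carrying human TAAR1 plus Gα16 | schedule = 17-24 h seeding, 75 min 37 °C dye, 30 min RT | compound dosing = 3 µM single concentration | control set = DMSO and PEA EC100 | replicates = n 1 | signal = Fluo-8 fluorescence, 5 s baseline then 140 s kinetic read | measure = percent activation vs PEA EC100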
CHRM1 antagonist = antagonists of human M1 muscarinic receptor. P11229. CHO-K1 hM1, Fluo-8 calcium fluorescence, ACh EC80 antagonist. inhibition, % at 3 µM. 1.3% of 360,000 active;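 active means percent inhibition above its own plate's cutoff, namely the mean of that plate's compound wells plus 3 SD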;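 further: peak over basal fluorescence ratio during 140 s after agonist addition; 0% = ACh EC80 plus DMSO and 100% = DMSO alone without agonist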
TAAR1 antagonist = antagonists of human TAAR1 | Q96RJ0 | CHO RD-HGA16 TAAR1, Fluo-8 calcium fluorescence, antagonist | inhibition, % at 3 µM | 1.5% of 360,000 active | AID 624466;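 active means inhibition above a per-plate cutoff, the mean inhibition of test compounds on that plate plus 3 SD, cut at about 49% in these data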;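 further: 0% = DMSO plus EC80 beta-PEA response and 100% = DMSO alone without agonist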
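Material: RD-HGA16 CHO cells with stable hTAAR1 and Gα16; Dosing: single nominal final test compound concentration of 3 µM; Schedule: seeding 17-24 h prior, 75-min 37 °C, 30-min RT dye loading; Detection: kinetic Fluo-8 calcium fluorescence measurement; Measure: % inhibition from peak post-agonist over basal fluorescence ratio; Benchmarks: vehicle and agonist controls.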
CHRM1 agonist = agonists of human M1 muscarinic receptor | 0.33% of 360,000 active | CHO-K1 hM1, Fluo-8 calcium fluorescence, agonist mode; 0% DMSO, 100% acetylcholine EC100 | P11229 | activation, % at 3 µM;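 active means activation above the run's mean compound activation plus 3 SD, cut at about 16% in these data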;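 further: peak over basal fluorescence ratio within a 140 s kinetic read after compound addition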
M1 PAM = positive allosteric modulators of human M1 muscarinic receptor | P11229 | CHO-K1 hM1, Fluo-8 calcium fluorescence, ACh EC20; 0% = ACh EC20, 100% = maximal ACh | activation, % at 3 µM | 0.088% of 360,000 active | AID 588819; in the data active means activation above about 19%, passing the limit was not always enough
* marks the source's active call; other numbers are inactive results; . = no result shown.

SMILES	TAAR1 agonist	CHRM1 antagonist	TAAR1 antagonist	CHRM1 agonist	M1 PAM
O=C(C[C@H]1C/C=C\C[C@H](Cc2ccc(F)cc2)C(=O)O[C@@H](c2ccccc2)CNC1=O)N[C@@H](CO)Cc1ccccc1	9	-1	41	-3	2
CCOC(=O)C1=C(C)NC2=C(C(=O)CCC2)C1c1ccc(N(C)C)cc1 (stereo unspecified)	-1	45*	-11	-12	-32
CC(CC(=O)N(C)c1c(N)n(Cc2ccccc2)c(=O)[nH]c1=O)c1ccccc1 (stereo unspecified)	0	28*	-11	-1	-10
COc1ccc(C(C(=O)c2ccccc2)c2ccccc2)cc1 (stereo unspecified)	1	.	36	.	.
O=C(COC(=O)c1cc(=O)[nH]c2ccccc12)Nc1nc(-c2ccccc2)cs1	7	21	50*	-1	-5
CCN1CCN(c2ccc(N3CCN(C(=O)c4ccc(Br)o4)CC3)nn2)CC1	2	35*	-13	-5	-18
CCN(CC)CCN1c2ccccc2Sc2ccc3ccccc3c21	12	95*	-1	-9	-26
O=C(c1ccc(Br)o1)N1CCN(c2ccc(F)cc2)CC1	3	-4	-20	-4	0
CCCOc1ccc(CCc2n[nH]c(=S)n2Cc2ccccc2)cc1	0	19	51*	-4	-11
O=C1COc2ccc(C(=O)COC(=O)c3cc(S(=O)(=O)N4CCOCC4)ccc3F)cc2N1	10	2	35	-3	-1
CCOC(=O)c1c(C)[nH]c(C(=O)COC(=O)C2CC2)c1C	2	31*	-1	0	-12
CCn1c(=O)c(C(=O)NNC(=O)c2cccc(Cl)c2)c(O)c2ccccc21	38*	23	71*	21*	-13
OCCN(Cc1cccnc1)Cc1ccccn1	2	59*	-14	-8	-29
CC(=O)c1ccc(NC(=O)COc2ccccc2C(=O)Nc2ccc(C)cn2)cc1	9	24	34	-3	-6
Cc1ccc(CNC(=O)c2cccc3c2C(=O)c2ccc(N4CCOCC4)cc2S3(=O)=O)cc1	23	19	40	-1	-12
CCOc1ccc(-c2c(C(=O)N/N=C/c3ccc(C)s3)nnn2-c2nonc2N)cc1	.	-6	.	2	9
CCCNC(=O)OC1CC2CC1[C@H]1CCCCN1C2=O (stereo partly specified)	3	.	-6	.	.
COc1ccccc1N1CCN(C(=O)C2CCN(S(=O)(=O)c3ccc4c(c3)CC(C)N4C(=O)C3CC3)CC2)CC1 (stereo unspecified)	13	30	57*	2	-13
CCCCCCCCOC(=O)c1c(CSC(=N)N)n(C)c2cc(Br)c(OC(C)=O)cc12	90*	-5	-16	8	14
CCNC(=S)Nc1cccc(S(=O)(=O)Nc2ccccc2OC)c1	4	-15	-24	2	11
CC(=O)Nc1ccc(CN2CCN(C3CCCCC3)C(CCO)C2)cc1 (stereo unspecified)	1	24*	-17	-6	-12
CCOC(=O)C1(C)CCCN1C(=O)c1cncc(Br)c1 (stereo unspecified)	5	-7	5	-4	-1
O=C(CSc1ccc(-c2nc3ccccc3[nH]2)cn1)Nc1ccc(S(=O)(=O)N2CCCC2)cc1	8	20	51*	-7	-11
CCCCN1CC(N2CCN(C(=O)c3ccco3)CC2)CS1(=O)=O (stereo unspecified)	-1	-5	2	-6	6
COc1cccc(-c2sc3ccccc3c2-c2ccc(OCCN(C)C)cc2)c1	26	17	51*	-2	-2
SMILES	TAAR1 agonist	CHRM1 antagonist	TAAR1 antagonist	CHRM1 agonist	M1 PAM
CCOC(=O)C1CCCN(Cc2ccc(O)c(OC)c2)C1 (stereo unspecified)	4	1	11	23*	0
CCOC(=O)C(Cc1ccc(O)cc1)NC(=O)CCc1c[nH]c2ccccc12 (stereo unspecified)	40*	-3	14	21*	0
O=C(CSCc1ccccc1)NCCc1ccc(F)cc1	-1	-7	18	2	9
Cc1cc(C(=O)CN2C(=O)NC3(CCCc4ccccc43)C2=O)c(C)n1Cc1ccccc1 (stereo unspecified)	-1	-4	-7	-4	3
CC(C)=CCN1CCN(Cc2nc(-c3ccccc3)cs2)CC1CCO (stereo unspecified)	0	34*	-26	-7	-22
CN1CCC=C(C(=O)N2c3ccccc3Sc3ccc(Cl)cc32)C1	0	101*	-9	-8	-27
COc1cc(OC)c(N(C)S(=O)(=O)c2cccc(C(=O)Nc3nc(C)cs3)c2)cc1Cl	8	0	51*	-2	0
COc1ccc(C2CC(=O)C(c3ccc(C#N)cc3)=CN2Cc2ccccc2)cc1 (stereo unspecified)	3	.	18	.	.
CN(CCc1ccccn1)C(=O)[C@@H](Cc1ccccc1)NC(=O)[C@H]1O[C@@H](n2ccc(=O)[nH]c2=O)[C@H](O)[C@@H]1O	1	.	9	.	.
CCc1noc(C)c1C(=O)Nc1nc(-c2ccc(OC)c(OC)c2)cs1	8	13	41	-3	-9
COc1cc(CN2CCN(C(O)(c3ccccc3)c3ccccc3)CC2)cc(OC)c1OC	2	62*	-4	-9	-28
CCS(=O)(=O)N1Cc2cc(C(=O)N(C)C)nc(-c3cccc(-c4ccc(F)cc4)c3)c2[C@H]1CCO	2	.	-22	.	.
O=C(c1cn(-c2ccccc2)nc1-c1cccs1)N1CCN(c2ccccn2)CC1	11	9	49*	0	0
Cc1ccc(SCCN2CCN(CCc3ccccc3)CCC2=O)cc1	10	11	-1	-13	-5
Cn1c(=O)c(C(=O)NNC(=O)c2ccccc2Br)c(O)c2ccccc21	12	1	-25	-3	2
C[C@H](O)[C@@H]1C(=O)N2CCc3c([nH]c4c(-c5ccccc5)cccc34)[C@@H]2C[C@@H]1N(C)C(=O)NC1CCCCC1	2	.	-2	.	.
CCOc1ccccc1NC(=O)C1CCCN1S(=O)(=O)c1ccc2c(c1)C(C)(C)C(=O)N2C (stereo unspecified)	0	-8	0	-3	2
N#C/C(=C/c1ccc(-c2ccc(S(N)(=O)=O)cc2)o1)c1nc2ccccc2s1	20	60*	25	54*	-22
CCCN(CCC)CCCNc1ccc(C(=O)Nc2cccc(OC)c2)cc1[N+](=O)[O-]	0	40*	-1	-7	-24

Compound activity from PubChem BioAssay.
